KCNK3 block: human KCNK3 channel inhibition, primary screen; B-score at 10 µM; O14649; AID 602410; hit rate 0.84% among 340,000; CHO-KCNK3 thallium flux, FluxOR fluorescence; active compounds read low;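 active = B-score under library mean minus 4 SD, starting fluorescence ratio at most library mean plus 5 SD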;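 note: more negative B-score means stronger inhibition of thallium flux through KCNK3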
KCNQ1 pot: potentiates or activates the human KCNQ1 potassium channel. B-score at 10 µM. CHO-K1 KCNQ1, thallium flux FluxOR fluorescence; active compounds read high. hit rate 0.35% among 310,000. AID 2648;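 active = fluorescence ratio B-score, a plate-corrected score, at least three library SD, with initial intensity B-score within 5 SD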
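Assay system: CHO-K1 cells stably expressing KCNQ1. Medium: assay buffer for compound exposure, DMSO matched across wells. Timing: 37 °C overnight plating, 90-min dark dye load, 20-min compound pretreatment. Signal: kinetic FluxOR fluorescence, 10 s baseline plus 110 s post-stimulus.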
hERG protect: hERG (human) protection from proarrhythmic block. CHO-hERG, FluxOR thallium flux, dofetilide IC70 present. activation (rescue from dofetilide block), less the hit threshold, % at 10 µM. hit rate 0.51% among 310,000;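 active = activation above the mean of controls blocked by dofetilide plus 5 SD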;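 note: thallium influx through hERG after potassium depolarization seen as dye fluorescence rise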
Target sequence (Q12809 whole entry, looked up): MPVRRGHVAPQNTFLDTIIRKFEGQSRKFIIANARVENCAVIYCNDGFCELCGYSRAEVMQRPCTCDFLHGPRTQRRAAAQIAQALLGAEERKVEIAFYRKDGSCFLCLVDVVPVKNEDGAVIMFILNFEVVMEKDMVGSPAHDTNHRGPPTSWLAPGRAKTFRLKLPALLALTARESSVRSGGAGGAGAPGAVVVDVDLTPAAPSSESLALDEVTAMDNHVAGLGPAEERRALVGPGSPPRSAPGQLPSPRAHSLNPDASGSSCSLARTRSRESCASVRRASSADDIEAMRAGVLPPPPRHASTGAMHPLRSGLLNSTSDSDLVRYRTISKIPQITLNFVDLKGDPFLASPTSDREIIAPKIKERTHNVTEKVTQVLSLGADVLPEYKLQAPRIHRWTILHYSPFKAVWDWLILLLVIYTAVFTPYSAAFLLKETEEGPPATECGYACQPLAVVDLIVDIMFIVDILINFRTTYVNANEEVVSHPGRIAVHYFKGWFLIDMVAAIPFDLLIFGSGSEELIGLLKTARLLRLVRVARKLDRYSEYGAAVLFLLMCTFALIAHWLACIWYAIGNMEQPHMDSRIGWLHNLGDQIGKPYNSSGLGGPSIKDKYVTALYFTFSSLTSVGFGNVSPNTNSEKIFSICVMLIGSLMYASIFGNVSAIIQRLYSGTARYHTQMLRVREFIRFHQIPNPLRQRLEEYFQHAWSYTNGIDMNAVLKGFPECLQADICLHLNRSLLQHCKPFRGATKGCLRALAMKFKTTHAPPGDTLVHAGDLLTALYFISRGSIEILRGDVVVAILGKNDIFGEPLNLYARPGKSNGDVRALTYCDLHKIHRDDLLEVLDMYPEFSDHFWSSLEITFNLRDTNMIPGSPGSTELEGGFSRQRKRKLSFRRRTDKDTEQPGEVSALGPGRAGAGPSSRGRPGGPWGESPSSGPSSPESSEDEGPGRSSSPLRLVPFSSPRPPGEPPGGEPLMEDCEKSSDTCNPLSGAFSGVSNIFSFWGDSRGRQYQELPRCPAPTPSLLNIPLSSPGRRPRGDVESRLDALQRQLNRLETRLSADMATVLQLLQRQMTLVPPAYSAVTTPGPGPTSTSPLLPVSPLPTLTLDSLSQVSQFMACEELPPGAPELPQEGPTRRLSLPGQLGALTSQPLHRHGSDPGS
Kir21 block: Kir2.1 (mouse) channel inhibition; P35561; HEK293-Kir2.1, FluxOR thallium flux fluorescence; active compounds read low; B-score at 10 µM; hit rate 0.85% among 310,000; AID 1672;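 active = fluorescence ratio B-score at or below minus 3 SD of library scores, with starting-brightness B-score within 2 SD, cut at about -4.2 in these data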;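 note: channel flux triggered by added potassium and thallium sulfate stimulus; B-score of peak minus minimum fluorescence over baseline after thallium stimulus; more negative B-score means stronger Kir2.1 block with less thallium influx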
KCNK9 block: human KCNK9 channel inhibition | Q9NPC2 | HEK293 KCNK9, FluxOR thallium flux fluorescence; active compounds read low | B-score at 10 µM | hit rate 1.2% among 310,000;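 active = ratio B-score over 3 SD below the library mean, with starting fluorescence within 5 SD of its mean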;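 note: negative B-score means less thallium flux so channel inhibition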
KCNQ1 inh: human KCNQ1 channel inhibition; B-score at 10 µM; hit rate 1.3% among 310,000; CHO-K1 KCNQ1, FluxOR thallium flux fluorescence; active compounds read high;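 active = compounds whose thallium flux B-score, printed positive for inhibition, exceeds three library SD while starting fluorescence stays within three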;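 note: channel opened by potassium depolarization with thallium stimulus after 20 min compound exposure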
KCNQ1 inh valid: confirmation of human KCNQ1 potassium channel inhibitors | hit rate 93% among 1,600 | KCNQ1 cell line, FluxOR thallium flux fluorescence | inhibition, % at 10 µM | shares compounds with KCNQ1 inh;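 active = primary screen active, with duplicate mean exceeding buffer control mean plus 3 SD of buffer wells, cut at about 28% in these data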;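 note: 0% = buffer control ratio and 100% = XE991 inhibitor control ratio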
CHO KCNQ1 ctr: counter-screen for KCNQ1 inhibitors: effect in parental CHO cells; shares compounds with KCNQ1 inh; parental CHO-K1, FluxOR thallium flux fluorescence ratio; active compounds read low; zero means no signal rise above baseline; fluorescence ratio (Tl flux) at 10 µM; hit rate 21% among 1,600;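 active = mean of duplicate thallium-flux fluorescence ratios in parental host cells more than 5 SD below the buffer control mean, cut at about 0.38 in these data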;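 note: ratio is peak minus minimum fluorescence divided by baseline fluorescence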
KCNQ1 ephys val: confirmation of human KCNQ1 potassium channel inhibitors by electrophysiology. shares compounds with KCNQ1 inh. KCNQ1-CHO cells, automated patch clamp current. calls only at 10 µM. hit rate 20% among 490. AID 624120;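 active = KCNQ1 current drop exceeding 3 SD of negative control wells, seen in both duplicate runs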;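 note: steady state current during a 2 s step from -80 to +40 mV; negative values mean current inhibition and positive values mean potentiation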
KCNQ2 spec: selectivity of KCNQ1 inhibitors: inhibition of rat KCNQ2 channel. shares compounds with KCNQ1 inh. KCNQ2 cells, FluxOR thallium flux fluorescence. inhibition, % at 10 µM. hit rate 71% among 1,600. AID 651746;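 active = mean percent inhibition of the KCNQ2 thallium signal more than 5 SD above the buffer-only control wells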;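 note: KCNQ2 expressed in CHO cells; 0% = buffer control wells and 100% = XE-991 inhibitor control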
KCNQ1-KCNE1 inh: KCNQ1 inhibitor that also blocks human KCNQ1/KCNE1 channel; shares compounds with KCNQ1 inh; KCNQ1/KCNE1 cells, FluxOR thallium flux fluorescence; inhibition, % at 10 µM; hit rate 77% among 1,600; AID 652147;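 active = mean percent inhibition of duplicate wells above the buffer-only control mean plus 3 SD of those controls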;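 note: 0% = buffer only wells and 100% = XE-991 inhibitor control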
KCNK9 block conf: human KCNK9 inhibitor confirmation; hit rate 43% among 4,900; inhibition, % at 10 µM; shares compounds with KCNK9 block; HEK293 KCNK9 cells, FluxOR thallium flux fluorescence; AID 492992;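 active = thallium signal inhibited by more than 5 SD of the compound-free buffer control wells, on both duplicate plates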;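 note: 0% = assay buffer control wells without compound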
Kir2-1 spec: tests whether KCNK9 modulators also affect mouse Kir2.1 | shares compounds with KCNK9 block | Kir2.1 cells, FluxOR thallium flux fluorescence | inhibition, % at 10 µM | hit rate 4% among 4,900;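 active = thallium signal drop more than 5 SD beyond the mean of the no-compound control wells, seen in both duplicate plates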;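 note: signal is fluorescence rise after thallium addition divided by baseline fluorescence; plate controls were assay buffer only for no effect and full block by chlorpromazine control for full effect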
KCNK9 uninduced: non-induced cell nonspecific activity of KCNK9 modulators | non-induced KCNK9-HEK293, FluxOR thallium flux | inhibition, % at 10 µM | hit rate 40% among 4,900 | shares compounds with KCNK9 block;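 active = thallium signal drop beyond 5 SD of the untreated control mean, on both duplicate plates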;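 note: plate controls were buffer only IC0 wells for no effect and SID17386958 at its maximal inhibitory level for full effect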
KCNK3 inh conf: human KCNK3 channel inhibition, confirmation assay | shares compounds with KCNK3 block | CHO-KCNK3 thallium flux, FluxOR fluorescence; 0% buffer, 100% carvedilol maximal block | ratio percent of control, % at 10 µM | hit rate 99% among 2,400 | AID 651638;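 active = ratio percent of control, averaged over triplicates, above buffer control mean plus 5 SD, cut at about 64% in these data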;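 note: ratio is the fluorescence rise from min to max over baseline after thallium stimulus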
KCNK3 uninduced: activity in cells without induced KCNK3 expression; AID 651747; hit rate 40% among 2,400; thallium flux ratio (lower = more inhibition) at 10 µM; shares compounds with KCNK3 block; non-induced KCNK3 parental cells, FluxOR thallium flux; active compounds read low;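 active = thallium flux ratio, averaged over three wells, more than 5 SD below the buffer control mean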;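 note: host cells are CHO cells without KCNK3 induction; ratio is peak minus trough fluorescence over baseline then normalized to buffer controls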
* hit, by the source's call; i = inactive; nt = not tested or not shown; + = active, no number. The list is not random: actives were taken first. Their share in the collection is about 3.7%.

SMILES	KCNK3 block	KCNQ1 pot	hERG protect	Kir21 block	KCNK9 block	KCNQ1 inh	KCNQ1 inh valid	CHO KCNQ1 ctr	KCNQ2 spec	KCNQ1-KCNE1 inh	KCNK9 block conf	Kir2-1 spec	KCNK9 uninduced	others
CC(=O)c1c(C)[nH]c(C(=O)Nc2cccc(S(=O)(=O)N(C)c3ccccc3)c2)c1C	-11*	i	-17	-0.65	-8.6*	16*	128*	0.35*	143%*	184%*	i	i	36%*	KCNK3 inh conf=133*;KCNK3 uninduced=0.12*
Cc1cccc(N2CCN(C(=O)CCC(=O)N3CC(C)Oc4ccccc43)CC2)c1C (stereo not drawn)	i	i	-18	-1	i	i	nt	nt	nt	nt	i	i	i
O=Cc1c(OCc2ccccc2)ccc2ccccc12	-11*	i	-9	0	-17*	i	nt	nt	nt	nt	64%*	i	50%*	KCNK3 inh conf=113*;KCNK3 uninduced=0.15*
Cc1cc(N2CCN(c3nc(-c4ccccc4)cs3)CC2)c2ccccc2n1	-14*	i	-20	-2.1	i	7*	130*	0.41	107%*	195%*	nt	nt	nt	KCNQ1 ephys val=i;KCNK3 inh conf=136*;KCNK3 uninduced=0.13*
Cc1cc(C)n(Cc2ccc(Cl)cc2Cl)c(=O)c1S(=O)(=O)c1ccccc1	i	i	-15	0.02	-12*	8*	81*	0.46	81%*	102%*	56%*	i	42%*
Cc1ccc2nsnc2c1S(=O)(=O)N1CCN(Cc2ccc3c(c2)OCO3)CC1	i	i	0	-1.4	i	i	nt	nt	nt	nt	i	i	i
CCCCNC(=S)Nc1ccc(SC(F)F)cc1	-10*	i	-14	1.2	-7.7*	8*	91*	0.49	i	61%*	nt	nt	nt	KCNQ1 ephys val=+;KCNK3 inh conf=121*;KCNK3 uninduced=0.15*
O=C(NCCc1ccc(F)cc1)Nc1ccc([N+](=O)[O-])cc1	i	i	-16	1.6	i	i	nt	nt	nt	nt	nt	nt	nt
Cc1ccccc1OCC(O)Cn1c(=N)n(Cc2ccccc2)c2ccccc21 (stereo not drawn)	-12*	i	-26	-12*	i	12*	130*	0.41	99%*	i	nt	nt	nt	KCNQ1 ephys val=i;KCNK3 inh conf=125*;KCNK3 uninduced=i
O=C1C2C3C=CC(C4CC34)C2C(=O)N1/N=C/c1ccc(-c2ccc(Cl)cc2[N+](=O)[O-])o1 (stereo not drawn)	i	i	-14	3	i	i	nt	nt	nt	nt	i	i	i
O=C(c1nc2ccc(Cl)cn2c1CNCC[C@@H]1C[C@@H]2C=C[C@H]1C2)N1CCCCCCC1	i	i	-14	-5	i	9*	98*	0.47	82%*	84%*	i	i	i	KCNQ1 ephys val=i
COc1ccc(NC(=O)CN2CCN(c3ccccc3Cl)CC2)cc1	i	i	-12	-0.54	i	i	nt	nt	nt	nt	i	i	i
COc1ccc(F)cc1S(=O)(=O)N1CCN(Cc2ccc3c(c2)OCO3)CC1	i	i	-10	-1.8	i	i	nt	nt	nt	nt	i	i	i
C[C@@H]1ON(C)[C@H]2C[C@H]3c4cc(-c5cccc(F)c5)ccc4CCN3C(=O)[C@@H]12	i	nt	nt	nt	nt	nt	nt	nt	nt	nt	nt	nt	nt
O=C(O)c1ccccc1C(=O)Nc1ccc(Oc2cccc3ccccc23)cc1	i	i	3	2.1	i	i	nt	nt	nt	nt	nt	nt	nt
Cn1c(SCC(=O)NCC2COc3ccccc3O2)nnc1C(F)(F)F (stereo not drawn)	i	nt	nt	nt	nt	nt	nt	nt	nt	nt	nt	nt	nt
CCOc1ccccc1C(=O)OCC(=O)Nc1cc(Cl)ccc1Oc1ccccc1	i	i	-9	0.17	-8.1*	8*	87*	0.41	76%*	106%*	32%*	i	40%*
Cc1c(C(=O)N2CCCCC2)c(S(=O)(=O)N2c3ccccc3CC2C)c(C)n1C (stereo not drawn)	i	i	-7	-0.3	i	i	nt	nt	nt	nt	nt	nt	nt
O=C(c1cc(-c2cccc(Cl)c2)nc2ccccc12)N1CCN(c2ccccn2)CC1	-9.9*	i	-9	0.2	i	6*	69*	0.42	108%*	84%*	nt	nt	nt	KCNK3 inh conf=120*;KCNK3 uninduced=0.12*
Cn1nnnc1Sc1ncnc2scc(-c3ccc(-c4ccccc4)cc3)c12	i	nt	nt	nt	nt	nt	nt	nt	nt	nt	nt	nt	nt
CCOC(=O)N(O)c1ccc(C=Cc2ccccc2)cc1	i	nt	nt	nt	nt	nt	nt	nt	nt	nt	nt	nt	nt
Cc1ccc(NC(=S)NCc2ccccc2)cc1S(=O)(=O)N1CCCCC1	-11*	i	-11	-2.7	i	6*	108*	0.52	62%*	i	nt	nt	nt	KCNQ1 ephys val=i;KCNK3 inh conf=116*;KCNK3 uninduced=i
Cc1cccc(NC(=O)CSc2nc3ccccc3nc2N2CC(C)OC(C)C2)c1 (stereo not drawn)	-11*	i	-9	-0.88	i	8*	102*	0.42	122%*	132%*	nt	nt	nt	KCNQ1 ephys val=i;KCNK3 inh conf=114*;KCNK3 uninduced=i
O=C1NC(=Nc2ccccc2Cl)S/C1=C\c1cc([N+](=O)[O-])ccc1O	-14*	i	-10	-8.5	i	23*	197*	0.17*	166%*	+	nt	nt	nt	KCNK3 inh conf=169*;KCNK3 uninduced=0.033*
CCN(C(=O)c1cc2c(s1)-c1ccccc1OC2)c1cc(OC)ccc1OC	-14*	i	-7	-0.55	-17*	7*	110*	0.37*	96%*	185%*	68%*	i	32%*	KCNK3 inh conf=132*;KCNK3 uninduced=0.12*

Source: PubChem (Johns Hopkins Ion Channel Center)
